Assay results as given in ChEMBL document CHEMBL5385958, “Psammaplin A and Its Analogs Attenuate Oxidative Stress in Neuronal Cells through Peroxisome Proliferator-Activated Receptor γ Activation” (J Nat Prod, 2024).
Activity calls are given as the source filed them. No cut-off for these calls is given here.

Tests used:
[1] = tested on: SH-SY5Y; assay: Antioxidant activity in human SH-SY5Y cells assessed as protection against H2O2 induced loss of cell viability at 25 uM incubated for 6 hrs in presence of H2O2 by MTT assay; type: functional, cell-based
Summary of the method: (§1)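 Neuroprotection by MTT: SH-SY5Y cells (5 × 10^4/well) cotreated 6 h with agent plus 150 μM H2O2; vitamin E 25 μM as positive control. Cells washed with Locke's buffer, given 500 μg/mL MTT for 1 h at 37 °C, solubilized with 5% SDS, absorbance read at 595 nm. Saponin 1 mg/mL death control subtracted. Triplicate, three independent times.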

[2] = tested on: SH-SY5Y; assay: Inhibition of H2O2 induced ROS release in human SH-SY5Y cells at 25 uM incubated for 6 hrs by carboxy-H2DCFDA staining based assay; type: functional, cell-based; parameters: scale not given: the % may be the effect or the level left
Summary of the method: (§2)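 ROS measurement: SH-SY5Y cells exposed to agent and 150 μM H2O2 for 6 h, washed with serum-free medium and loaded with 20 μM carboxy-H2DCFDA for 1 h at 37 °C, then PBS for 30 min. Fluorescence read by plate reader. Vitamin E 25 μM as positive control. Triplicate, three independent times; percentage of untreated control.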

[3] = tested on: SH-SY5Y; assay: Cytotoxicity against human SH-SY5Y cells assessed as reduction in cell viability at 0.001 to 1 uM incubated for 24 hrs by MTT assay; type: toxicity, cell-based; details: dose 0.001-1 µM
Summary of the method: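 MTT viability of SH-SY5Y cells (5 × 10^4/well) after 24 h exposure to 0.001, 0.01, 0.1 and 1 μM. 500 μg/mL MTT for 1 h at 37 °C after Locke's buffer wash; SDS solubilization; absorbance at 595 nm with 1 mg/mL saponin blank subtracted. DMSO vehicle below 0.5%. Triplicate, three independent times.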

[4] = biological target: T1, Peroxisome proliferator-activated receptor gamma (Homo sapiens) (UniProt P37231); assay: Activation of PPARgamma in human SH-SY5Y cells at 1 uM incubated for 6 hrs relative to control; type: cell-based; details: filed as activator
T1 sequence (whole entry): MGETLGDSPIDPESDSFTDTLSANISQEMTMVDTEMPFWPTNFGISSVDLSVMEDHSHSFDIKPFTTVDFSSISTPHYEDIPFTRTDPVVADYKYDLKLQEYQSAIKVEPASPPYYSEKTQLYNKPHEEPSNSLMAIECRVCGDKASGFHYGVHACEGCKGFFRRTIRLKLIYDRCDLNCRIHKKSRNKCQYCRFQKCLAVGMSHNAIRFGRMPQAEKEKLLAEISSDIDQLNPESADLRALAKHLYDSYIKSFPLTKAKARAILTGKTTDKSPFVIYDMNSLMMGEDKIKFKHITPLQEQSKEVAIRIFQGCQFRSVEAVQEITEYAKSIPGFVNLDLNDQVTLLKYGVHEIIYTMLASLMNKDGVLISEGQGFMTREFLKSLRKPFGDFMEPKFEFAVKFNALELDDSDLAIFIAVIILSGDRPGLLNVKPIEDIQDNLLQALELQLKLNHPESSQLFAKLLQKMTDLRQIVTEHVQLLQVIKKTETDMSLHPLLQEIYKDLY
Summary of the method: (§3)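 Nuclear extracts from SH-SY5Y cells (1 × 10^6/well) treated 6 h with 0.001–1 μM agent; rosiglitazone 10 μM as positive control. PPARγ DNA-binding activity measured by ELISA-type transcription factor kit. Absorbance corrected by Bradford protein content and expressed as percentage of control cells. Three independent experiments.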

[5] = tested on: SH-SY5Y; assay: Antioxidant activity in human SH-SY5Y cells assessed as protection against H2O2 induced loss of cell viability at 0.001 to 0.1 uM incubated for 6 hrs in presence of H2O2 by MTT assay; type: functional, cell-based; details: dose 0.001-0.1 µM; summary of the method: as §1
[6] = tested on: SH-SY5Y; assay: Antioxidant activity in human SH-SY5Y cells assessed as reversal of H2O2 induced mitochondrial membrane depolarization at 0.001 to 0.1 uM incubated for 6 hrs by TMRM staining based microplate reader analysis; type: functional, cell-based; details: dose 0.001-0.1 µM
Summary of the method: (§4)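 SH-SY5Y cells (5 × 10^4/well) cotreated with agent and 150 μM H2O2 for 6 h, then loaded with 1 μM TMRM for 30 min at 37 °C. Cells lysed with 50% H2O/DMSO; fluorescence read at 535/590 nm. Vitamin E 25 μM as positive control. Data expressed as percentage of untreated control cells. Triplicate, three independent times.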

[7] = tested on: SH-SY5Y; assay: Inhibition of H2O2 induced ROS release in human SH-SY5Y cells at 1 uM incubated for 6 hrs by carboxy-H2DCFDA staining based assay; type: functional; parameters: scale not given: the % may be the effect or the level left; summary of the method: as §2
[8] = tested on: SH-SY5Y; assay: Antioxidant activity in human SH-SY5Y cells assessed as recovery of H2O2 decreased GSH level at 1 uM incubated for 30 min by fluorescence based microplate reader assay relative to control (reference value: 83 +/- 2%); type: functional; parameters: scale not given: the % may be the effect or the level left; details: 0.5 h
[9] = tested on: SH-SY5Y; assay: Inhibition of mPTP opening in human SH-SY5Y cells assessed as decrease in cyclophilin D protein expression at 0.001 uM incubated for 6 hrs by Western blot analysis; type: cell-based
Summary of the method: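 15 μg cytosolic protein run on 4–20% SDS-PAGE, probed with anti-cyclophilin antibody 1:1000, bands normalized to actin. Three replicates in duplicate; percentage of untreated or H2O2 control.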

[10] = biological target: T1, Peroxisome proliferator-activated receptor gamma (Homo sapiens); assay: Activation of PPARgamma in human SH-SY5Y cells assessed as increase in PPARgamma nucleus translocation at 0.001 uM incubated for 6 hrs by Western blot analysis; type: cell-based; details: filed as activator
Summary of the method: (§5)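 Western blot on SH-SY5Y cells (1 × 10^6/well) treated 6 h, with or without 150 μM H2O2. Hypotonic lysis gave cytosolic fraction; nuclear extraction buffer gave nuclear fraction. 10 μg nuclear or 15 μg cytosolic protein per lane, anti-PPARγ 1:1000. Bands normalized to lamin B1 (nuclear) or actin (cytosolic); translocation expressed as nuclear/cytosolic ratio. Three replicates in duplicate.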

[11] = biological target: T1, Peroxisome proliferator-activated receptor gamma (Homo sapiens); assay: Activation of PPARgamma in H2O2 induced human SH-SY5Y cells assessed as increase in PPARgamma nucleus translocation incubated for 6 hrs by Western blot analysis; type: cell-based; details: filed as activator; summary of the method: as §5
[12] = biological target: T1, Peroxisome proliferator-activated receptor gamma (Homo sapiens); assay: Activation of PPARgamma in H2O2 induced human SH-SY5Y cells assessed as increase in catalase mRNA expression level incubated for 6 hrs by qPCR analysis; type: cell-based; details: filed as activator
Summary of the method: (§6)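 qPCR on SH-SY5Y cells (1 × 10^6/well, attached 24 h) given test agent together with 150 μM H2O2 for 6 h. Total RNA extracted, reverse transcribed with oligo-dT, amplified with SYBR Green and gene-specific primers (CAT, SOD1, GPx1). RPLP0 used as internal normalizer; ΔΔCt relative to H2O2-control calibrator. Three independent replicates in triplicate; rosiglitazone 10 μM as positive control.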

[13] = biological target: T1, Peroxisome proliferator-activated receptor gamma (Homo sapiens); assay: Activation of PPARgamma in human SH-SY5Y cells assessed as increase in glutathione peroxidase 1 mRNA expression incubated for 6 hrs by qPCR analysis; type: cell-based; details: filed as activator
Summary of the method: (§7)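 SH-SY5Y cells (1 × 10^6/well, 24 h attachment) exposed to test agent alone for 6 h. RNA extracted, cDNA made with oligo-dT primers, SYBR Green qPCR for CAT, GPx1, Nrf2 or SOD1. Expression normalized to RPLP0 and calculated by ΔΔCt against untreated control calibrator. Three independent replicates performed in triplicate; rosiglitazone 10 μM as positive control.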

[14] = biological target: T1, Peroxisome proliferator-activated receptor gamma (Homo sapiens); assay: Activation of PPARgamma in H2O2 induced human SH-SY5Y cells assessed as increase in glutathione peroxidase 1 mRNA expression incubated for 6 hrs by qPCR analysis; type: cell-based; details: filed as activator; summary of the method: as §6
[15] = biological target: T1, Peroxisome proliferator-activated receptor gamma (Homo sapiens); assay: Activation of PPARgamma in human SH-SY5Y cells assessed as increase in Nrf2 mRNA expression level at 0.001 uM incubated for 6 hrs by qPCR analysis; type: cell-based; details: filed as activator; summary of the method: as §7
[16] = tested on: SH-SY5Y; assay: Antioxidant activity in human SH-SY5Y cells assessed as protection against H2O2 induced loss of cell viability at 0.001 uM incubated for 6 hrs in presence of H2O2 by MTT assay (reference value: 76 +/- 4%); type: functional; summary of the method: as §1
[17] = tested on: SH-SY5Y; assay: Antioxidant activity in human SHSY-5Y cells assessed as protection against H2O2 induced loss of cell viability at 0.01 uM incubated for 6 hrs in presence of H2O2 by MTT assay (reference value: 76 +/- 4%); type: functional; summary of the method: as §1
[18] = tested on: SH-SY5Y; assay: Antioxidant activity in human SH-SY5Y cells assessed as reversal of H2O2 induced mitochondrial membrane depolarization at 0.001 uM incubated for 6 hrs by TMRM staining based microplate reader analysis (reference value: 76 +/- 2%); type: functional; summary of the method: as §4
[19] = tested on: SH-SY5Y; assay: Inhibition of H2O2 induced ROS release in human SH-SY5Y cells at 0.001 uM incubated for 6 hrs by carboxy-H2DCFDA staining based assay; type: functional; parameters: scale not given: the % may be the effect or the level left; summary of the method: as §2
[20] = tested on: SH-SY5Y; assay: Inhibition of mPTP opening in human SH-SY5Y cells assessed as increase in calcein fluorescence signal by flow cytometry analysis relative to control; type: cell-based; details: dose or concentration not given here
Summary of the method: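 mPTP assay: detached SH-SY5Y cells in PBS with 0.6 mM CaCl2 loaded with calcein-AM for 15 min at 37 °C. 0.4 mM CoCl2 plus 0.001 μM agent added for 15 min, then 1 mM TBHP for 3 min.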

[21] = biological target: T1, Peroxisome proliferator-activated receptor gamma (Homo sapiens); assay: Activation of PPARgamma in human SH-SY5Y cells assessed as transcription activity at 0.001 to 0.1 uM incubated for 6 hrs; type: cell-based; details: filed as activator, dose 0.001-0.1 µM; summary of the method: as §3
[22] = tested on: SH-SY5Y; assay: Inhibition of H2O2 induced ROS release in human SH-SY5Y cells at 0.001 to 1 uM incubated for 6 hrs by carboxy-H2DCFDA staining based assay; type: functional; parameters: scale not given: the % may be the effect or the level left; details: dose 0.001-1 µM; summary of the method: as §2
[23] = tested on: SH-SY5Y; assay: Antioxidant activity in human SH-SY5Y cells assessed as recovery of H2O2 decreased GSH level at 0.001 to 1 uM incubated for 30 min by fluorescence based microplate reader assay; type: functional, cell-based; details: dose 0.001-1 µM
[24] = biological target: T1, Peroxisome proliferator-activated receptor gamma (Homo sapiens); assay: Activation of PPARgamma in human SH-SY5Y cells assessed as increase in superoxide dismutase 1 mRNA expression at 0.001 uM incubated for 6 hrs by qPCR analysis; type: cell-based; details: filed as activator; summary of the method: as §7

Compound | Activity [10] [%] | Activity [11] [%] | Activity [12] | Activity [13] | Activity [14] | Activity [15] | Activity [3] | Activity [5] | Activity [6] | Activity [7] [%] | Activity [8] [%] | inhibition [9] | inhibition [20] [%] | further results
VITAMIN E |  |  |  |  |  |  |  |  |  |  |  |  |  | Activity [1]: 106%; Activity [2]: 101%
CN(CCOc1ccc(CC2SC(=O)NC2=O)cc1)c1ccccn1 (centres undefined) |  | 139 |  |  |  |  |  |  |  |  |  |  |  | 
CC(C)(C)OO |  |  |  |  |  |  |  |  |  |  |  |  | 54 | 

The next lines start with results.

Activity [10] [%] | Activity [11] [%] | Activity [12] | Activity [13] | Activity [14] | Activity [15] | Compound | Activity [3] | Activity [5] | Activity [6] | Activity [7] [%] | Activity [8] [%] | inhibition [9] | inhibition [20] [%] | further results
151 | 177 | Active | Active | Active | Active | O=C(NCCSSCCNC(=O)/C(Cc1cc(O)c(O)c(Br)c1)=N\O)/C(Cc1ccc(O)c(Br)c1)=N\O | Non-Toxic | Active | Active | 99 | 117 | inactive |  | Activity [4]: 130%
136 | 150 |  | Active | Active | Active | O=C(NCCSSCCNC(=O)/C(Cc1ccc(O)c(Br)c1)=N/O)/C(Cc1ccc(O)c(Br)c1)=N/O [PSAMMAPLIN A] | Non-Toxic |  |  | 96 | 120 | inactive |  | Activity [16]: 100%; Activity [17]: 96%; Activity [18]: 100%; Activity [19]: 101%
180 |  | Active | Active | Active | Active | O=C(NCCSSCCNC(=O)/C(Cc1cc(Br)c(O)c(-c2cc(C/C(=N\O)C(=O)NCCSSCCNC(=O)/C(Cc3ccc(O)c(Br)c3)=N/O)cc(Br)c2O)c1)=N/O)/C(Cc1ccc(O)c(Br)c1)=N/O [BISAPRASIN] | Non-Toxic | Active | Active |  |  | inactive | 92 | Activity [21]: Active; Activity [22]: 87%; Activity [23]: Active; Activity [24]: Active
